Compound activity (PubChem BioAssay)
M1 antag: M1 muscarinic receptor (rat) antagonism; actives 3.4% (n = 64,000); P08482; B-score at 10 µM; CHO-M1 cells, Fluo-4 calcium, ACh EC80 antagonist mode; stronger effect = lower value;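 active = calcium fluorescence response, raw or row-and-column corrected B-score, differing from the plate sample mean either way at a set confidence level, mostly lower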
M1 ag: M1 muscarinic receptor agonism; CHO-M1 cells, Fluo-4 calcium fluorescence, agonist mode; stronger effect = higher value; B-score at 10 µM; actives 3% (n = 64,000); AID 626;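 active = fluorescence rise, raw or as B-score row- and column-corrected plate score, outside the 99.7% band of its plate's samples, either direction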
SF-1 act: SF-1 (human) activation; Q13285; CHO-K1 Gal4-SF-1 LBD luciferase reporter; % increase over DMSO SF-1-specific signal; activation, % at 10 µM; actives 1.9% (n = 65,000);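 active = activation above the mean activation of all tested compounds plus 3 SD, cut at about 50% in these data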
Target sequence (Q13285 whole entry, looked up, the tested form may be a part): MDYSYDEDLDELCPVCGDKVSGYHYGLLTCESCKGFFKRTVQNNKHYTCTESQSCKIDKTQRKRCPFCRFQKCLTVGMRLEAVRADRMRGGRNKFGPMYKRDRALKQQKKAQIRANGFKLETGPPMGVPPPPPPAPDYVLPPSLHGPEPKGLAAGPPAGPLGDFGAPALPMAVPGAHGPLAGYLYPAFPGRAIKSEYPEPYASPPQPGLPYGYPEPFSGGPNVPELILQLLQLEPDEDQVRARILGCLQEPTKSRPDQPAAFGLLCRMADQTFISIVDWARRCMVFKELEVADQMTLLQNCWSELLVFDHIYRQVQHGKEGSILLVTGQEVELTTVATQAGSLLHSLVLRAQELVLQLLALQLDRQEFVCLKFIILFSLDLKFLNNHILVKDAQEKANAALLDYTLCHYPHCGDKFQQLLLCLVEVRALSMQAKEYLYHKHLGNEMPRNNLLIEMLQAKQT
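Material: CHO-K1 cells with Gal4–hSF-1 LBD chimera plus Gal4-driven luciferase / Input: 4,000 CHO-K1 cells per well / Incubation: compound exposure 20 h at 37 °C / Signal: luminescence read 15 min after SteadyLite luciferase reagent, after room-temperature equilibration / Read-out: percent activation versus DMSO / Benchmarks: DMSO negative control and −SF1 background wells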
Htt clearance: compounds clearing mutant huntingtin protein | actives 0.42% (n = 47,000) | inhibition, % at 1.5 µM | AID 853 | HeLa Exon1htt(103Q)mCFP, aggregate imaging; zero = plate's median compound well;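 active = inhibition of aggregate fluorescence above about 70%, also judged a hit by eye on the cell image, limit read from the data, passing the limit was not always enough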;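 also: cells exposed to compound for three days before fixation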
D1 allo mod: D1 dopamine receptor (human) allosteric modulation; P21728; HEK293 D1, CRE-luciferase, dopamine EC30 potentiation; actives deviate in either direction; B-score at 10 µM; actives 5.9% (n = 58,000);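 active = luminescence count or its row- and column-corrected plate score outside the 99.7% band of the plate's sample wells, on either side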
RORa activator: activates the human nuclear receptor RORA. activation, % at 10 µM. CHO-K1 Gal4-RORA LBD luciferase reporter, luminescence; percent increase over mock-subtracted basal signal. actives 1.5% (n = 65,000). P35398;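 active = activation above the mean of all tested compounds plus 3 SD, cut at about 49% in these data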;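 also: 0% = DMSO-treated RORA cells and 100% = added signal equal to DMSO minus mock-transfected cells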
D1 PAM confirm: D1 receptor (human) allosteric modulation, confirmed. HEK293 D1 CRE-luciferase, dopamine EC30 potentiation; stronger effect = higher value. actives 88% (n = 2,200). luminescence at 10 µM. shares compounds with D1 allo mod;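 active = luminescence in either of two replicates above the same-plate mean plus 3 SD of the low-dose dopamine control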
D1 no dopamine: D1 (human) signaling in absence of dopamine; shares compounds with D1 allo mod; HEK293 D1 CRE-luciferase, luminescence, no dopamine; stronger effect = higher value; luminescence at 10 µM; actives 0.8% (n = 1,900); AID 646; in the data active = luminescence above about 3900
Isoprot counter: isoproterenol response counter-screen activity for D1 modulators | shares compounds with D1 allo mod | HEK293 D1 CRE-luciferase, isoproterenol EC30 counter-screen | calls only at 10 µM | actives 63% (n = 2,200);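 active = luminescence in either replicate above plate mean of wells with a partly effective reference agonist dose plus 3 SD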;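 also: isoproterenol raises cAMP through native beta-adrenoceptor Gs so signal bypasses D1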
* hit, by the source's call; i = inactive; nt = no result given; + = active, no number. The list is not random: actives were taken first. Their share in the collection is about 11%.

SMILES	M1 antag	M1 ag	SF-1 act	Htt clearance	D1 allo mod	RORa activator	D1 PAM confirm	D1 no dopamine	Isoprot counter
CC(=O)N(C)c1nc(-c2ccc(Cl)cc2)cs1	-0.69	-1.2	29	nt	-0.25	16	nt	nt	nt
COc1ccc(-c2noc(COc3ccccc3OC)n2)cc1OC	-0.25	0.12	16	nt	11*	26	17132*	1668	+
O=C(CSc1nnc2scc(-c3ccccc3)n12)NCc1ccc2c(c1)OCO2	nt	nt	-6	-18	7.1*	-6	15400*	1784	+
CN1CCN(C(=O)c2ccccc2-c2ccccc2C(=O)O)CC1	0.81	0.018	5	-15	0.47	-8	nt	nt	nt
CCOc1cccc(NC(=O)c2ccc(S(=O)(=O)N3CCCC3)cc2)c1	-0.5	0.36	12	nt	-0.6	-6	nt	nt	nt
CCOC(=O)c1c(N)sc(-c2ccccc2)c1C	nt	nt	nt	60	nt	nt	nt	nt	nt
CC1CCN(C(=O)CSc2nc3c(cnn3-c3ccccc3)c(=O)[nH]2)CC1	0.01	0.55	-22	40	2	-4	nt	nt	nt
COc1ccc(-c2csc(NC(=O)c3cc(C)on3)c2C#N)cc1OC	0.43	-0.49	5	38	10*	24	17944*	1716	+
Cc1c(C(=O)c2no[n+]([O-])c2C(=O)c2cnn(C)c2C)cnn1C	-0.34	5.8	0	-83	0.2	-19	nt	nt	nt
COc1ccc2c(C)cc(=O)oc2c1C	-0.013	-0.049	2	-46	5.7*	0	11556*	nt	+
CCCn1c(-c2ccc(OC)cc2)nc2nc3ccccc3nc21	-0.92	-0.16	20	22	-0.13	4	nt	nt	nt
CN1CCN(S(=O)(=O)c2ccc(Cc3ccc(S(=O)(=O)N4CCN(C)CC4)cc3)cc2)CC1	-0.51	-0.47	-2	nt	-3.5	-2	nt	nt	nt
O=C(/C(=C/c1ccccc1)c1ccccc1)N1CCCCC1	nt	nt	nt	-40	nt	nt	nt	nt	nt
CC(C)(C)n1nnnc1CN1C2CCC1CC(NC(=O)Nc1ccccc1)C2 (stereo unspecified)	1.4	0.019	4	-17	4.8*	13	5228	nt	i
O=C(NCCCn1ccnc1)C(Cc1ccccc1)N1C(=O)c2ccccc2C1=O (stereo unspecified)	0.37	-0.12	-14	-30	nt	-15	nt	nt	nt
CCCc1nc(N)c(C#N)c(-c2ccco2)c1CC	-1.2	-0.27	3	1	6.7*	-8	9040*	1564	+
CCOC(=O)C1=C(C)N=c2s/c(=C/c3ccco3)c(=O)n2C1c1cccc(OC)c1 (stereo unspecified)	0.034	0.67	12	-34	-0.6	-3	nt	nt	nt
CCOC(=O)N1CCN(C(=O)Cn2ncn3nc(-c4cccs4)cc3c2=O)CC1	0.0013	0.59	7	32	-0.081	-18	nt	nt	nt
CCOC(=O)CSC1=C(C#N)C(c2ccccc2Cl)C(C(=O)OC)C(=O)N1 (stereo unspecified)	-1.3	0.061	-12	24	-0.57	-10	nt	nt	nt
Cc1c(C(=O)N2CCCCC2)sc(NC(=O)C23CC4CC(CC(C4)C2)C3)c1C#N	nt	nt	nt	38	nt	nt	nt	nt	nt
Cc1cccc(-n2c(=O)[nH]c3c(C(N)=O)nc(CC(C)C)nc32)c1	0.21	-0.003	-8	nt	11*	-29	15452*	1444	+
CCOc1ccc(-n2c(SC(C)C)nc3c(c2=O)SCC3)cc1	0	-0.026	-17	nt	14*	-13	19936*	1704	+
c1ccc(Nc2cc(-c3ccccc3)nc3ncnn23)cc1	0.026	-0.32	8	nt	7.9*	0	15552*	1552	+
COC(=O)c1ccccc1NC(=O)C1CCN(S(=O)(=O)c2cc(C)ccc2OC)CC1	0.41	1.3	-14	18	17*	-6	16104*	1660	+
NCc1ccc(-c2nc3ccccc3o2)cc1	0.23	-0.91	46	nt	-0.76	42	nt	nt	nt
SMILES	M1 antag	M1 ag	SF-1 act	Htt clearance	D1 allo mod	RORa activator	D1 PAM confirm	D1 no dopamine	Isoprot counter
COc1ncnc2sc(-c3ccccc3)cc12	-0.0016	-0.0058	51*	nt	2.8*	28	10684*	1684	+
Cn1c(=O)c2[nH]cnc2n(-c2ccccc2)c1=O	0.62	1.2	-6	nt	7.3*	-13	23812*	1516	+
C=C(C)C1Cc2nc(N)nc(C)c2C1 (stereo unspecified)	-1.1	-0.87	0	-10	14*	-9	14408*	1772	+
CC1C(=NO)C(C)C(c2ccc(N(C)C)cc2)NC1c1ccc(N(C)C)cc1 (stereo unspecified)	-1.4	0.1	6	31	nt	3	nt	nt	nt
C/C=C/CSc1nc2c(c(=O)[nH]c(=O)n2C)n1Cc1ccc(C)cc1	0.17	0.0012	9	40	20*	-4	16484*	1496	+
CCC(=O)n1nc(-c2ccco2)nc1N	1	-0.2	-18	14	15*	0	6080*	1652	i
COc1ccc(NC(=O)c2ccco2)cc1NC(=O)c1cccnc1	-0.85	0.85	4	-69	-0.065	20	nt	nt	nt
O=C(NCCCN1CCN(c2cccc(Cl)c2)CC1)c1ccc(N2CCCC2=O)cc1	-0.0049	0.7	-14	nt	nt	5	nt	nt	nt
COC(=O)c1sc(NC(=O)CSc2nc3cccnc3n2C2CCCCC2)nc1C	0.49	-0.44	3	14	9.5*	-9	10416*	1456	+
CCCn1c2c(c(O)c(C(=O)NC)c1=O)CCCC2	0.12	-0.26	-15	-20	4.6*	-26	9448*	1536	i
COc1ccc(N2C(=O)CCC(C(=O)N3CCCCC3)C2c2ccc(F)cc2)cc1 (stereo unspecified)	-0.42	-0.3	1	nt	0.82	16	nt	nt	nt
CNc1nc(SC)nc(N2CCOCC2)n1	1.4	-0.3	22	40	11*	-5	17184*	2056	+
CCOC(=O)c1cc(-c2ccccc2)sc1N	0.0059	0.47	31	nt	12*	28	19816*	1684	+
COc1ccc(Cc2nn3c(-c4cc(OC)c(OC)c(OC)c4)nnc3s2)cc1	0.027	1.3	11	nt	4.7*	21	8960*	1520	+
Cc1cc(Cl)c(S(=O)(=O)N2CCCCCC2)cc1OCC(N)=O	-0.28	-0.28	5	-37	-0.24	6	nt	nt	nt
CCOCCC(=O)Nc1cc(Cl)ccc1OC	nt	nt	nt	20	nt	nt	nt	nt	nt
CCOC(=O)c1c(C)c(C(=O)NCc2ccccc2OC)c(C)n1C	-1.9	0.16	0	27	3.6*	-5	7232*	1476	i
Cc1ccc(Cn2c(Sc3nccc(C)n3)nc3c2c(=O)[nH]c(=O)n3C)cc1	0.41	-0.11	8	14	nt	-10	nt	nt	nt
